Activity calls are given as the source filed them. No cut-off for these calls is given here.
Experiments:
[1] = test system: MDA-MB-435; experiment: Antiproliferative activity against human MDA-MB-435 cells; type: functional
Outline: (§1)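 NCI ~60 human tumor cell line screen. After an initial one-dose test, selected compounds run at five concentrations spanning 10^-8 to 10^-4 M. GI50 reported for selected lines from each subpanel.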

[2] = test system: SF-539; experiment: Antiproliferative activity against human SF539 cells; type: functional; outline: as §1
[3] = test system: DU-145; experiment: Antiproliferative activity against human DU145 cells; type: functional; outline: as §1
[4] = test system: HCT-116; experiment: Antiproliferative activity against human HCT116 cells; type: functional; outline: as §1
[5] = test system: OVCAR-3; experiment: Antiproliferative activity against human OVCAR-3 cells; type: functional; outline: as §1
[6] = test system: SN12C; experiment: Antiproliferative activity against human SN12C cells; type: functional; outline: as §1
[7] = test system: HOP-62; experiment: Antiproliferative activity against human HOP62 cells; type: functional; outline: as §1
[8] = target: T1, DNA topoisomerase 1 (Homo sapiens) (UniProt P11387); experiment: Inhibition of human recombinant topoisomerase 1 assessed as DNA cleavage relative to 1 uM camptothecin
T1 sequence (whole entry): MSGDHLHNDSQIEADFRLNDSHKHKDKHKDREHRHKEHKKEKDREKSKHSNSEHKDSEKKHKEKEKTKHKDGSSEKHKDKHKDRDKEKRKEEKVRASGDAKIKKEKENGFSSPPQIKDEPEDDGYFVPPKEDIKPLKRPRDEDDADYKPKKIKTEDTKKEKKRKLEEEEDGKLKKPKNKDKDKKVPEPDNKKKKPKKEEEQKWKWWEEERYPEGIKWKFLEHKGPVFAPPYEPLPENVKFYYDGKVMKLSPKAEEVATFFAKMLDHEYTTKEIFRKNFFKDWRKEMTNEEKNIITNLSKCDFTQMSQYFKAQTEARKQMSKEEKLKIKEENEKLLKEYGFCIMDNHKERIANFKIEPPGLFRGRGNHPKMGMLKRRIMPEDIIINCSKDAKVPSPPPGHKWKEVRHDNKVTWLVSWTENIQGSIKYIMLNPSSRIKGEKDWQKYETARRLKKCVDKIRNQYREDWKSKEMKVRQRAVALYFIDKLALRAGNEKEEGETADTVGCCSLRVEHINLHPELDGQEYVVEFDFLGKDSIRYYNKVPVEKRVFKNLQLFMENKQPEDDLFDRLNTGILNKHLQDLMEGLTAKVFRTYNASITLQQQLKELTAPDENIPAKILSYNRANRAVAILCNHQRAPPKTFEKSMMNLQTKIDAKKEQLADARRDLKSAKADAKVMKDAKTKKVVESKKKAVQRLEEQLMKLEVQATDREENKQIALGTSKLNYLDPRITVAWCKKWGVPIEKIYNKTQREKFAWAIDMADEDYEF
Outline: (§2)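 Baculovirus-expressed, purified human recombinant top1. Substrate is the 161 bp PvuII/HindIII fragment of pBluescript SK(-), 3'-end labeled at the HindIII site with [α-32P]-dGTP (about 50 000 dpm/reaction). Incubated with drug at 22 °C for 30 min. Products resolved on denaturing 16% polyacrylamide/7 M urea gels and imaged by phosphorimager. Tested at 0.1, 1, 10 and 100 µM.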

[9] = test system: UACC-62; experiment: Antiproliferative activity against human UACC62 cells; type: functional; outline: as §1
[10] = test system: HOP-62; experiment: Growth inhibition of human HOP62 cells at 10 uM; type: functional; conditions: pooled result: one value given for 8 cell lines, strains, targets or settings, read-out: GI
[11] = target: T1, DNA topoisomerase 1 (Homo sapiens); experiment: Induction of human recombinant topoisomerase 1-mediated DNA cleavage at 100 uM; outline: as §2

Structure (SMILES) | GI50 [1] [µM] | GI50 [2] [µM] | GI50 [3] [µM] | GI50 [4] [µM] | GI50 [5] [µM] | GI50 [6] [µM] | GI50 [7] [µM] | inhibition [8] [%] | GI50 [9] [µM] | inhibition of growth at 10 µM [10] [%] | Activity [11] | Activity [8]
O=c1c2ccccc2cc2n1Cc1c-2nc2ccccc2c1Cn1ccnc1 | > 100 | 4.7 | 11.5 | 13.2 | 17 | 21.5 | 10 | 75 | 3.4 |  |  | 
O=c1c2ccccc2cc2n1Cc1c-2nc2ccccc2c1CN1CC[C@H](O)C1 | 10.3 | 5.4 | 7 | 9 | 5.5 | 16.9 | 28.6 | 75 | 2.7 |  |  | 
O=c1c2ccccc2cc2n1Cc1c-2nc2ccccc2c1CN1CCOCC1 |  |  |  |  |  |  |  | 50 |  | 14 |  | 
CN(C)CCCc1c2c(nc3ccccc13)-c1cc3ccccc3c(=O)n1C2 |  |  |  |  |  |  |  | 75 |  | 21.4 |  | 
O=c1c2ccccc2cc2n1Cc1c-2nc2ccccc2c1CNCCCn1ccnc1 | 7 | 3.8 | 3.2 | 3.2 | 4.4 | 3.5 | 4.7 | 50 | 6.4 |  |  | 
CN(C)Cc1c2c(nc3ccccc13)-c1cc3ccccc3c(=O)n1C2 | > 100 | > 100 | > 100 |  | > 100 | > 100 | > 100 | 75 | > 100 |  |  | 
CC[C@@]1(O)C(=O)OCc2c1cc1n(c2=O)Cc2cc3ccccc3nc2-1 [CAMPTOTHECIN] | 0.04 | 0.01 | 0.01 | 0.03 |  | 0.02 | 0.01 |  | 0.01 |  |  | 
O=c1c2ccccc2cc2n1Cc1c-2nc2ccccc2c1CCCn1ccnc1 | 4.2 | 0.74 | 3.3 | 1.6 | 5 | 4.5 | 2 | 75 | 1.5 |  |  | 
O=c1c2ccccc2cc2n1Cc1c-2nc2ccccc2c1CCCN1CCOCC1 | > 100 | 3.5 | 20.3 | 3.9 | 10.6 | 5.9 | 5 | 50 | 1.4 |  |  | 
O=c1c2ccccc2cc2n1Cc1c-2nc2ccccc2c1CCl | > 100 | 7.4 | > 100 | 43.4 | > 100 | > 100 | 26.5 | 20 | > 100 |  |  | 
COc1cc2c3c(n(C)c(=O)c2cc1OC)-c1cc2c(cc1C3=O)OCO2 | 96 | 41 | 37 | 35 |  | 68 | 1.3 | 50 | 4.2 |  |  | 
O=c1c2cccc(CO)c2cc2n1Cc1cc3ccccc3nc1-2 |  |  |  |  |  |  |  | 20 |  |  |  | 
NCCCc1c2c(nc3ccccc13)-c1cc3ccccc3c(=O)n1C2 |  |  |  |  |  |  |  | 20 |  |  |  | 
O=c1c2ccccc2cc2n1Cc1c-2nc2ccccc2c1CCCNCCO | 1.7 | 12.9 | 13.2 | 1.6 | 6.3 | 4.1 | 1.2 |  | 1.8 |  | Active | Active
CN1CCN(Cc2c3c(nc4ccccc24)-c2cc4ccccc4c(=O)n2C3)CC1 | 2.1 | 1.8 | 4.9 | 1.9 |  | > 100 | > 100 | 75 | > 100 |  |  | 
COc1cc2c3c(n(CCCNCCO)c(=O)c2cc1OC)-c1cc2c(cc1C3=O)OCO2 [LMP-744] | 0.79 | 0.04 | > 0.01 | 0.1 | 0.5 | > 0.01 | 0.02 |  | 0.03 |  |  | Active
COc1cc2cc3n(c(=O)c2cc1OC)Cc1cc2ccccc2nc1-3 [DIMETHOXYAROMATHECIN] | > 100 | > 100 | > 100 |  | > 100 | > 100 | > 100 | 20 | > 100 |  |  | 
O=c1c2ccccc2cc2n1Cc1cc3ccccc3nc1-2 [ROSETTACIN] |  |  | > 100 |  |  | > 100 |  | 50 |  |  |  | 
O=c1c2ccccc2cc2n1Cc1c-2nc2ccccc2c1CNCCO | > 100 | 3.9 | 2.8 | 3.6 | 6.3 | 2.7 | 3.5 | 75 | 2.6 |  |  | 
O=c1c2ccccc2cc2n1Cc1c-2nc2ccccc2c1CNCCCN1CCOCC1 |  |  |  |  |  |  |  |  |  | 25.5 |  | 
NCc1c2c(nc3ccccc13)-c1cc3ccccc3c(=O)n1C2 | 9.4 | 4.9 | 2.8 | 1.5 | 2.9 | 2.9 | 9.8 | 50 | 11.7 |  |  | 
